{"source": "ChEMBL document CHEMBL4052629", "about": "“Scutellarin derivatives as apoptosis inducers: Design, synthesis and biological evaluation” (Eur J Med Chem, 2017)", "key": {"PC-3 [1]": {"test_system": "PC-3", "assay": "Cell cycle arrest in human PC3 cells assessed as accumulation at G1 phase at 0.16 uM after 72 hrs by propidium iodide staining-based flow cytometric analysis (reference value: 53.36%)", "type": "functional", "method_in_brief": "(§1)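 Concentrations used were 0, 0.3, 0.6 and 1.2 μM in HepG2 and 0, 0.16, 0.31 and 1.25 μM in PC-3, with untreated cells as control, for 72 h. Cells were trypsinized, washed in PBS, fixed in cold ethanol at 4 °C overnight, then incubated 30 min in PBS containing RNase A and propidium iodide. DNA content was read by flow cytometry to give phase distribution.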"}, "PC-3 [2]": {"test_system": "PC-3", "assay": "Cell cycle arrest in human PC3 cells assessed as accumulation at G2/M phase at 0.16 uM after 72 hrs by propidium iodide staining-based flow cytometric analysis (reference value: 10.19%)", "type": "functional", "method_in_brief": "as §1"}, "PC-3 [3]": {"test_system": "PC-3", "assay": "Cell cycle arrest in human PC3 cells assessed as accumulation at S phase at 0.16 uM after 72 hrs by propidium iodide staining-based flow cytometric analysis (reference value: 36.46%)", "type": "functional", "method_in_brief": "as §1"}, "PC-3 [4]": {"test_system": "PC-3", "assay": "Cell cycle arrest in human PC3 cells assessed as accumulation at G1 phase at 0.31 uM after 72 hrs by propidium iodide staining-based flow cytometric analysis (reference value: 53.36%)", "type": "functional", "method_in_brief": "as §1"}, "PC-3 [5]": {"test_system": "PC-3", "assay": "Cell cycle arrest in human PC3 cells assessed as accumulation at S phase at 0.31 uM after 72 hrs by propidium iodide staining-based flow cytometric analysis (reference value: 36.46%)", "type": "functional", "method_in_brief": "as §1"}, "PC-3 [6]": {"test_system": "PC-3", "assay": "Cell cycle arrest in human PC3 cells assessed as accumulation at G1 phase at 1.25 uM after 72 hrs by propidium iodide staining-based flow cytometric analysis (reference value: 53.36%)", "type": "functional", "method_in_brief": "as §1"}, "PC-3 [7]": {"test_system": "PC-3", "assay": "Cell cycle arrest in human PC3 cells assessed as accumulation at G2/M phase at 1.25 uM after 72 hrs by propidium iodide staining-based flow cytometric analysis (reference value: 10.19%)", "type": "functional", "method_in_brief": "as §1"}, "PC-3 [8]": {"test_system": "PC-3", "assay": "Cell cycle arrest in human PC3 cells assessed as accumulation at S phase at 1.25 uM after 72 hrs by propidium iodide staining-based flow cytometric analysis (reference value: 36.46%)", "type": "functional", "method_in_brief": "as §1"}, "PC-3 [9]": {"test_system": "PC-3", "assay": "Induction of apoptosis in human PC3 cells assessed as early apoptotic cells at 0.16 uM after 72 hrs by Annexin V-APC/7-AAD or propidium iodide staining-based flow cytometric analysis (reference value: 4.09%)", "type": "functional"}, "PC-3 [10]": {"test_system": "PC-3", "assay": "Induction of apoptosis in human PC3 cells assessed as late apoptotic cells at 0.16 uM after 72 hrs by Annexin V-APC/7-AAD or propidium iodide staining-based flow cytometric analysis (reference value: 4.74%)", "type": "functional"}, "PC-3 [11]": {"test_system": "PC-3", "assay": "Induction of apoptosis in human PC3 cells assessed as early apoptotic cells at 0.31 uM after 72 hrs by Annexin V-APC/7-AAD or propidium iodide staining-based flow cytometric analysis (reference value: 4.09%)", "type": "functional"}, "PC-3 [12]": {"test_system": "PC-3", "assay": "Induction of apoptosis in human PC3 cells assessed as necrotic cells at 0.31 uM after 72 hrs by Annexin V-APC/7-AAD or propidium iodide staining-based flow cytometric analysis (reference value: 2.43%)", "type": "functional"}, "PC-3 [13]": {"test_system": "PC-3", "assay": "Induction of apoptosis in human PC3 cells assessed as late apoptotic cells at 1.25 uM after 72 hrs by Annexin V-APC/7-AAD or propidium iodide staining-based flow cytometric analysis (reference value: 4.74%)", "type": "functional"}, "L02 [14]": {"test_system": "L02", "assay": "Induction of apoptosis in human LO2 cells assessed as early apoptotic cells at 1.25 uM after 72 hrs by Annexin V-FITC/7-AAD or propidium iodide staining-based flow cytometric analysis (reference value: 3.65%)", "type": "cell-based", "details": "l02, 72 h"}, "L02 [15]": {"test_system": "L02", "assay": "Induction of apoptosis in human LO2 cells assessed as necrotic cells at 1.25 uM after 72 hrs by Annexin V-FITC/7-AAD or propidium iodide staining-based flow cytometric analysis (reference value: 1.99%)", "type": "cell-based", "details": "l02, 72 h"}, "PC-3 [16]": {"test_system": "PC-3", "assay": "Induction of apoptosis in human PC3 cells assessed as reduction in mitochondrial membrane potential at 1.25 uM after 48 hrs by JC-1 staining-based flow cytometric analysis (reference value: 1.86%)", "type": "functional", "set-up": "scale not given: the % may be the effect or the level left", "method_in_brief": "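After overnight culture, PC-3 cells were treated in triplicate with 0, 0.16, 0.31 or 1.25 μM, or vehicle, for 48 h. They were then loaded with JC-1, and the proportion with depolarized mitochondrial membrane potential was counted by flow cytometry.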"}, "HepG2 [17]": {"test_system": "HepG2", "assay": "Cell cycle arrest in human HepG2 cells assessed as accumulation at G1 phase at 0.3 uM after 72 hrs by propidium iodide staining-based flow cytometric analysis (reference value: 34%)", "type": "functional", "method_in_brief": "as §1"}, "HepG2 [18]": {"test_system": "HepG2", "assay": "Cell cycle arrest in human HepG2 cells assessed as accumulation at G1 phase at 0.6 uM after 72 hrs by propidium iodide staining-based flow cytometric analysis (reference value: 34%)", "type": "functional", "method_in_brief": "as §1"}, "HepG2 [19]": {"test_system": "HepG2", "assay": "Cell cycle arrest in human HepG2 cells assessed as accumulation at S phase at 1.2 uM after 72 hrs by propidium iodide staining-based flow cytometric analysis (reference value: 44.6%)", "type": "functional", "method_in_brief": "as §1"}, "HepG2 [20]": {"test_system": "HepG2", "assay": "Induction of apoptosis in human HepG2 cells assessed as cell shrinkage at 0.3 to 0.6 uM after 48 hrs by Hoechst 33258 staining-based fluorescent microscopic analysis", "type": "functional", "method_in_brief": "(§2)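 HepG2 cells grown on coverslips were treated for 48 h at 0.3, 0.6 or 1.2 μM, then fixed in 4% paraformaldehyde for 10 min. After PBS washes, cells were stained with Hoechst 33258 for 5 min and washed again. Nuclear morphology was examined by fluorescence imaging at 350 nm excitation and 460 nm emission.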"}, "HepG2 [21]": {"test_system": "HepG2", "assay": "Induction of apoptosis in human HepG2 cells assessed as chromatin condensation at 0.3 to 0.6 uM after 48 hrs by Hoechst 33258 staining-based fluorescent microscopic analysis", "type": "functional, cell-based", "method_in_brief": "as §2"}, "HepG2 [22]": {"test_system": "HepG2", "assay": "Induction of apoptosis in human HepG2 cells assessed as viable cells at 0.3 uM after 72 hrs by Annexin V-APC/7-AAD or propidium iodide staining-based flow cytometric analysis (reference value: 90.08%)", "type": "functional", "details": "HepG2, 72 h, read-out: Activity"}, "HepG2 [23]": {"test_system": "HepG2", "assay": "Induction of apoptosis in human HepG2 cells assessed as viable cells at 0.6 uM after 72 hrs by Annexin V-APC/7-AAD or propidium iodide staining-based flow cytometric analysis (reference value: 90.08%)", "type": "functional", "details": "HepG2, 72 h, read-out: Activity"}, "HepG2 [24]": {"test_system": "HepG2", "assay": "Induction of apoptosis in human HepG2 cells assessed as late apoptotic cells at 1.2 uM after 72 hrs by Annexin V-APC/7-AAD or propidium iodide staining-based flow cytometric analysis (reference value: 4.14%)", "type": "functional"}, "HepG2 [25]": {"test_system": "HepG2", "assay": "Induction of apoptosis in human HepG2 cells assessed as necrotic cells at 1.2 uM after 72 hrs by Annexin V-APC/7-AAD or propidium iodide staining-based flow cytometric analysis (reference value: 1.87%)", "type": "functional"}, "[26]": {"assay": "Induction of apoptosis in human LO2 cells assessed as viable cells at 1.2 uM after 72 hrs by Annexin V-FITC/7-AAD or propidium iodide staining-based flow cytometric analysis (reference value: 94.26%)", "type": "cell-based, L02", "details": "read-out: Activity"}, "HepG2 [27]": {"test_system": "HepG2", "assay": "Induction of apoptosis in human HepG2 cells assessed as reduction in Hsp27 expression levels at 2 uM after 24 hrs by membrane-based sandwich immunoassay", "type": "functional, cell-based", "method_in_brief": "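HepG2 cells treated at 2 μM for 24 h; protein extracts prepared per the kit protocol. Relative levels of 35 apoptosis-related proteins measured with a human apoptosis antibody array.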"}}, "note": "Active and inactive are the calls of the source. No cut-off for these calls is given here.", "data": [{"smiles": "COc1ccc(-c2cc(=O)c3c(O)c(OC)c(O[C@@H]4O[C@H](C(=O)NCCOc5no[n+]([O-])c5S(=O)(=O)c5ccccc5)[C@@H](O)[C@H](O)[C@H]4O)cc3o2)cc1", "values": [{"measurement": "Activity", "setting": "PC-3 [1]", "value": 50.05, "unit": "%"}, {"measurement": "Activity", "setting": "PC-3 [2]", "value": 11.62, "unit": "%"}, {"measurement": "Activity", "setting": "PC-3 [3]", "value": 38.34, "unit": "%"}, {"measurement": "Activity", "setting": "PC-3 [4]", "value": 43.22, "unit": "%"}, {"measurement": "Activity", "setting": "PC-3 [5]", "value": 43.3, "unit": "%"}, {"measurement": "Activity", "setting": "PC-3 [6]", "value": 40.49, "unit": "%"}, {"measurement": "Activity", "setting": "PC-3 [7]", "value": 9.1, "unit": "%"}, {"measurement": "Activity", "setting": "PC-3 [8]", "value": 50.41, "unit": "%"}, {"measurement": "Activity", "setting": "PC-3 [9]", "value": 3.71, "unit": "%"}, {"measurement": "Activity", "setting": "PC-3 [10]", "value": 12.75, "unit": "%"}, {"measurement": "Activity", "setting": "PC-3 [11]", "value": 13.2, "unit": "%"}, {"measurement": "Activity", "setting": "PC-3 [12]", "value": 2.76, "unit": "%"}, {"measurement": "Activity", "setting": "PC-3 [13]", "value": 43.54, "unit": "%"}, {"measurement": "Activity", "setting": "L02 [14]", "value": 17.35, "unit": "%"}, {"measurement": "Activity", "setting": "L02 [15]", "value": 1.32, "unit": "%"}, {"measurement": "Activity", "setting": "PC-3 [16]", "value": 61.01, "unit": "%"}]}, {"smiles": "O=C(NCCCOc1no[n+]([O-])c1S(=O)(=O)c1ccccc1)[C@H]1O[C@@H](Oc2cc3oc(-c4ccc(OCc5ccccc5)cc4)cc(=O)c3c(O)c2OCc2ccccc2)[C@H](O)[C@@H](O)[C@@H]1O", "values": [{"measurement": "Activity", "setting": "HepG2 [17]", "value": 32.13, "unit": "%"}, {"measurement": "Activity", "setting": "HepG2 [18]", "value": 32.02, "unit": "%"}, {"measurement": "Activity", "setting": "HepG2 [19]", "value": 69.63, "unit": "%"}, {"measurement": "Activity", "setting": "HepG2 [20]", "value": "Active"}, {"measurement": "Activity", "setting": "HepG2 [21]", "value": "Active"}, {"measurement": "viability at 0.3 µM", "setting": "HepG2 [22]", "value": 79.6, "unit": "%"}, {"measurement": "viability at 0.6 µM", "setting": "HepG2 [23]", "value": 64.6, "unit": "%"}, {"measurement": "Activity", "setting": "HepG2 [24]", "value": 39.16, "unit": "%"}, {"measurement": "Activity", "setting": "HepG2 [25]", "value": 5.62, "unit": "%"}, {"measurement": "viability at 72 h, 1.2 µM", "setting": "[26]", "value": 81.5, "unit": "%"}, {"measurement": "Activity", "setting": "HepG2 [27]", "value": "Active"}]}]}
